Source: PubChem (Johns Hopkins Ion Channel Center)
Sampled rows, rich in hits. Any-hit rate of the full collection: about 3.5%.
RGS4 pot – potentiators or activators of RGS4 | HEK293 M3R/inducible RGS4, carbachol calcium flux Fluo4; hits give low values | B-score at 10 µM | hit rate 0.92% among 310,000 | AID 463111;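 active means B-score of the integrated calcium signal more than 4 SD below the library mean, with starting fluorescence not abnormally high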;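 further: negative B-score means reduced calcium response which marks RGS4 activation or potentiation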
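Also added: carbachol at ECmax as muscarinic agonist stimulus; Assay system: HEK293 cells with stable M3R and inducible RGS4; Timing: overnight RGS4 induction, 30 min dye load 37 °C, 20 min compound RT; Measured by: Fluo4-AM (2 µM) calcium-flux fluorescence, kinetic read.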
RGS4 block – inhibitors of human RGS4 | HEK293 M3R/RGS4 inducible, Fluo-4 calcium flux; hits give high values; triggered by carbachol at its EC20 | B-score at 10 µM | hit rate 0.45% among 310,000;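 active means B-score, a plate-corrected calcium signal, over three deviations above library mean, with baseline fluorescence within five deviations of library mean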;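 further: RGS4 expression induced by doxycycline in cells with stable M3 receptor; B-score is computed from the integrated fluorescence ratio over baseline after carbachol; higher B-score means a larger calcium signal and so more RGS4 inhibition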
Target sequence (P49798 whole entry, looked up): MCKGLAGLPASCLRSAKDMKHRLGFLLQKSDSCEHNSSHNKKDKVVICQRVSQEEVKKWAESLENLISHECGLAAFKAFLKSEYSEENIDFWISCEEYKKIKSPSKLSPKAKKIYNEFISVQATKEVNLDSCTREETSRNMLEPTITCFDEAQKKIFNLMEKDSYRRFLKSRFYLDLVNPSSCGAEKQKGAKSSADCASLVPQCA
MrgX1 agonist – human MrgX1 receptor agonism, primary screen; MrgX1-HEK293 cells, Fluo-4 calcium fluorescence, agonist mode; hits give high values; B-score at 10 µM; hit rate 0.44% among 310,000; AID 588627;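 active means calcium response B-score plate-corrected fluorescence ratio at least 3 library SD, with starting fluorescence B-score inside 5 SD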
Target sequence (Q96LB2 whole entry, looked up): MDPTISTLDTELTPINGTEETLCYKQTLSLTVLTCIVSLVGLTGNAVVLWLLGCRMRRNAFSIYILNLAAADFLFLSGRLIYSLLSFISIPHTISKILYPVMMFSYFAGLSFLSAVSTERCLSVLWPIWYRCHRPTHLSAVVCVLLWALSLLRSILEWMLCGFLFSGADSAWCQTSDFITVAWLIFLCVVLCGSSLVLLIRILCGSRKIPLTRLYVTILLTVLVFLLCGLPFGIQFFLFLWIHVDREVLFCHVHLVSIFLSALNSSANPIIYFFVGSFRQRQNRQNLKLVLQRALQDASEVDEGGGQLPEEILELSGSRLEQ
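times = overnight plating, then 30 min 37 °C plus 30 min room-temperature dye loading | assay system = stable human MrgX1 HEK293 cell line | input = fifteen thousand cells per well | signal = kinetic calcium dye fluorescence, Fluo-4 NW | dosing = compound delivered in addition one of three | read-out = B-scored fluorescence response ratio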
MrgX1 antagonist – blocks BAM8-22 activation of human MrgX1 receptor | B-score at 10 µM | hit rate 1.3% among 310,000 | Q96LB2 | MRGX1-HEK293 calcium flux, Fluo-4, BAM8-22 antagonism; hits give low values;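 active means calcium-response B-score plate-corrected more than 3 library SD below zero, starting fluorescence within 5 deviations, no agonist response on first addition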;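 further: peak minus trough fluorescence over baseline after final BAM8-22 challenge near maximal dose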
MrgX1 PAM – human MrgX1 positive allosteric modulation, primary screen | MrgX1-HEK293, Fluo-4 calcium flux, FDSS; hits give high values | B-score at 10 µM | hit rate 0.63% among 310,000 | AID 588675;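 active means plate-corrected calcium response at least 3 library SD above typical, normal starting fluorescence, not activating the receptor alone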;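 further: compound read alongside a low EC10 to EC30 dose of BAM8-22 agonist; peak minus trough fluorescence over baseline measured at the second addition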
A number is an active result.

How did CCN1CCN(CCCNC(=O)CN2C(=O)c3cccnc3Oc3ccc(Cl)cc32)CC1 do in these assays?
RGS4 pot: inactive; RGS4 block: inactive; MrgX1 agonist: inactive; MrgX1 antagonist: inactive; MrgX1 PAM: inactive

How did CC(C)(C)c1cc(CCC(=O)NNC(=S)NC(=O)c2ccccc2)cc(C(C)(C)C)c1O do in these assays?
RGS4 pot: inactive; RGS4 block: inactive; MrgX1 agonist: 50; MrgX1 antagonist: inactive; MrgX1 PAM: inactive

How did CC(C)(C)N1C(=O)c2ccccc2NC(=O)N1Cc1ccccc1 do in these assays?
RGS4 pot: inactive; RGS4 block: inactive; MrgX1 agonist: inactive; MrgX1 antagonist: inactive; MrgX1 PAM: inactive

What do the screens show for `CC(NS(=O)(=O)c1ccc(F)cc1)C(=O)Nc1ccc2c(c1)OCCO2` (centres undefined)?
RGS4 pot: inactive; RGS4 block: inactive; MrgX1 agonist: inactive; MrgX1 antagonist: inactive; MrgX1 PAM: inactive

How did O=c1ccc2cc3c4c(c2o1)CCCN4CCC3 do in these assays?
RGS4 pot: -7.37; RGS4 block: inactive; MrgX1 agonist: inactive; MrgX1 antagonist: inactive; MrgX1 PAM: inactive

How did COc1ccc(CNC[C@@H](CCCCN(C)Cc2ccc(OC)cc2)N2C[C@H](c3ccccc3)N(CCc3ccc(Cl)c(Cl)c3)C(=O)C2=O)cc1 do in these assays?
RGS4 pot: -8.17; RGS4 block: inactive; MrgX1 agonist: inactive; MrgX1 antagonist: inactive; MrgX1 PAM: inactive

What do the screens show for `COC(=O)c1cc(S(=O)(=O)n2nc(C)c(Br)c2C)c(Cl)cc1Cl`?
RGS4 pot: inactive; RGS4 block: inactive; MrgX1 agonist: inactive; MrgX1 antagonist: inactive; MrgX1 PAM: inactive

What do the screens show for `C=CCN1C(=O)/C(=C/c2ccc(OC(C)=O)c(OCC)c2[N+](=O)[O-])SC1=S`?
RGS4 pot: inactive; RGS4 block: inactive

How did Cc1nc2nc(SCC(=O)NCCCN3CCCC(C)C3)nn2c(C)c1Cc1ccccc1Cl (centres undefined) do in these assays?
RGS4 pot: inactive; RGS4 block: inactive; MrgX1 agonist: inactive; MrgX1 antagonist: inactive; MrgX1 PAM: inactive

What do the screens show for `CCN(CC)CCOC(=O)c1ccc(NC(=O)CCCN2C(=O)/C(=C\c3cccs3)SC2=S)cc1`?
RGS4 pot: -7.6; RGS4 block: inactive; MrgX1 agonist: inactive; MrgX1 antagonist: inactive; MrgX1 PAM: inactive

How did O=C(Nn1cnc2ccccc2c1=O)c1ccc([N+](=O)[O-])cc1 do in these assays?
RGS4 pot: inactive; RGS4 block: inactive; MrgX1 agonist: inactive; MrgX1 antagonist: inactive; MrgX1 PAM: inactive

How did Nc1ccc(N2C(=O)c3ccccc3C2=O)c(Cl)c1 do in these assays?
MrgX1 agonist: inactive; MrgX1 antagonist: inactive; MrgX1 PAM: inactive

What do the screens show for `O/C(=C\c1nc2ccccc2nc1/C=C(\O)c1ccccc1)c1ccccc1`?
RGS4 pot: inactive; RGS4 block: inactive; MrgX1 agonist: inactive; MrgX1 antagonist: inactive; MrgX1 PAM: 14

Results for O=S(Cc1cc(Sc2ccccc2)nc(-c2ccccc2)n1)c1ccccc1 (centres undefined) ?
RGS4 pot: inactive; RGS4 block: inactive; MrgX1 agonist: inactive; MrgX1 antagonist: inactive; MrgX1 PAM: 10

What do the screens show for `Cn1c(=O)c([N+](=O)[O-])c(N2CCN(Cc3ccc4c(c3)OCO4)CC2)c2ccccc21`?
RGS4 pot: -7.3; RGS4 block: inactive; MrgX1 agonist: inactive; MrgX1 antagonist: inactive; MrgX1 PAM: inactive

How did CCC(NC(C)C)C(O)c1ccc(O)c(O)c1 (centres undefined) do in these assays?
RGS4 pot: inactive; RGS4 block: inactive; MrgX1 agonist: 26.5; MrgX1 antagonist: inactive; MrgX1 PAM: inactive

What do the screens show for `COc1c(CC=C(C)C)cc(C2CC(=O)c3c(O)cc(O)cc3O2)cc1CC=C(C)C` (centres undefined)?
RGS4 pot: -8.3; RGS4 block: inactive; MrgX1 agonist: inactive; MrgX1 antagonist: inactive; MrgX1 PAM: inactive

How did CCC(CC)=C(C#N)C(=O)NC1CCCCC1 do in these assays?
RGS4 pot: inactive; RGS4 block: inactive; MrgX1 agonist: inactive; MrgX1 antagonist: inactive; MrgX1 PAM: inactive

Results for O=C(N/N=C/c1c[nH]c2ccc(Br)cc12)c1ccc2c(c1)OCO2 ?
RGS4 pot: inactive; RGS4 block: inactive; MrgX1 agonist: 45; MrgX1 antagonist: inactive; MrgX1 PAM: inactive

Results for Cc1ccc(/C=C/C(=O)c2ccccc2)cc1 ?
RGS4 pot: inactive; RGS4 block: inactive; MrgX1 agonist: inactive; MrgX1 antagonist: inactive; MrgX1 PAM: inactive
